The source of these data is ChEMBL document CHEMBL1135550, “Highly potent geminal bisphosphonates. From pamidronate disodium (Aredia) to zoledronic acid (Zometa)” (J Med Chem, 2002).

Broadly, the IC50 is the concentration that gives 50% inhibition. Read a high IC50 as weaker potency. Broadly, the ED50 is the dose at which the effect has come halfway, by size or by number of responders.

The species entered for data set [1] is Mus musculus. Briefly: Inhibition of bone mineralization in the calvaria assay of mouse. The data set is classed as functional.
Data set [2] is filed under the species Mus musculus. Briefly: Inhibition of bone resorption in the calvaria assay of mouse. The data set is classed as functional.
Data set [3] has as its system Rattus norvegicus. The experiment in a line: Effective dose after subcutaneous administration to TPTX rats for 50% reduction of hypercalcemia. The data set is classed as functional. To be noted: sc. An outline of the steps: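 Young male rats (130-150 g) were thyroparathyroidectomized and allowed 4 days to recover, then fasting serum was sampled. Animals with serum Ca above 1.88 mM were discarded, and the rest were randomized into groups of 5. On days 5-8, 1,25(OH)2D3 (125 pmol/kg sc) was given with graded sc doses of bisphosphonate, and total serum calcium was measured. ED50 is the sc dose halving the hypercalcemia.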

Data set [4] in a line: Therapeutic ratio comparing nephrotoxic potential versus bone antiresorptive potency ( reciprocal of ED50 (TPTX assay) / the total urinary malate dehydrogenase excretion). It counts as ADME. Conditions: urine; read-out: Therapeutic ratio. Put shortly:
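Ratio = (1/TPTX ED50 in mg/kg) ÷ total urinary malate dehydrogenase units, pooled from eight 24-h urine collections after starting repeated sc dosing. ED50 model: young male rats (130-150 g), thyroparathyroidectomized, 4-day recovery; rats with fasting serum Ca above 1.88 mM excluded; groups of 5. Days 5-8: 1,25(OH)2D3 125 pmol/kg sc plus graded sc bisphosphonate. ED50 = dose halving the hypercalcemia (total serum calcium).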

Data set [5] can be described thus: Ratio of calvaria mineralization to calvaria bone resorption. The data set is classed as functional.
Data set [6] is filed under the species Mus musculus. The experiment in a line: Inhibition of mineralization in the calvaria assay of mouse. It counts as functional. Put shortly:
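In vitro mineralization assay in mouse calvaria cultures. The read-out is calcium incorporation into the calvaria.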

Data set [7] is filed under the species Rattus norvegicus. The experiment in a line: Effective dose for increased serum urea level rats after a treatment period of 1 hr in renal tolerability model. The data set is classed as functional.
The species named for data set [8] is Rattus norvegicus. Briefly: Effective dose for increased radiographic bone density in young interact rats after a treatment period of 10 days. The data set is classed as functional. Conditions: 240 h.
The species named for data set [9] is Rattus norvegicus. The experiment in a line: Effective dose for increased cancellous bone area in young interact rats after a treatment period of 10 days. The data set is classed as functional. Conditions: 240 h.
The species named for data set [10] is Rattus norvegicus. Briefly: Effective dose for increased mucosal permeability of perfused ileal loop in rats after a treatment period of 2 hr in intestinal tolerability model. The data set is classed as functional.
For data set [11], the species on record is Rattus norvegicus. Briefly: Effective dose for increased urinary excretion of MDH in rats after a treatment period of 14 days in renal tolerability model. The data set is classed as functional, Urine.
The species entered for data set [12] is Rattus norvegicus. The experiment in a line: Effective dose for increased cancellous bone hydroxy proline in young interact rats after a treatment period of 10 days. It counts as functional. To be noted: 240 h.
For data set [13], the species on record is Rattus norvegicus. The experiment in a line: Effective dose for increased cancellous bone calcium in young interact rats after a treatment period of 10 days. It counts as functional. Conditions: 240 h.
For data set [14], the species on record is Rattus norvegicus. The experiment in a line: Effective dose for increased cancellous bone calcium in young intact rats after a treatment period of 10 days. It counts as functional. To be noted: 240 h.
The species entered for data set [15] is Rattus norvegicus. Briefly: Compound was tested for increased mucosal permeability of perfused ileal loop in rats after a treatment period of 2 hr in intestinal tolerability model. The data set is classed as functional.
The species entered for data set [16] is Rattus norvegicus. The experiment in a line: Compound was tested for increased urinary excretion of MDH in rats after a treatment period of 14 days in renal tolerability model. It counts as functional, Urine.
The species named for data set [17] is Rattus norvegicus. The experiment in a line: Effective dose for increased cancellous bone hydroxy proline in young intact rats after a treatment period of 10 days. The data set is classed as functional. Conditions: 240 h.
The species named for data set [18] is Rattus norvegicus. Briefly: Effective dose for increased radiographic bone density in young intact rats after a treatment period of 10 days. The data set is classed as functional. To be noted: 240 h.
Data set [19] is filed under the species Rattus norvegicus. The experiment in a line: Effective dose for increased cancellous bone area in young intact rats after a treatment period of 10 days. It counts as functional. To be noted: 240 h.

The structures appear in SMILES notation.

As for `NCCCC(O)(P(=O)(O)O)P(=O)(O)O` [ALENDRONIC ACID], the results for the IC50 in the data set listed under Mus musculus [1] and in the data set filed under Mus musculus [2] were 20 µM and 0.05 µM, respectively. The ED50 with Rattus norvegicus [3] was 8 µg/kg. Besides, the selectivity ratio in data set [4] turned out to be 6.6. In data set [5], the Ratio amounted to 400.
As to `NCCC(O)(P(=O)(O)O)P(=O)(O)O` [PAMIDRONIC ACID], the IC50 amounted to 0.2 µM in the data set filed under Mus musculus [2] and 100 µM in the data set listed under Mus musculus [6]. In the data set listed under Rattus norvegicus [7], this compound registered an ED100 of 11000 µg/kg. Moreover, the ED50 is 390 µg/kg in the data set filed under Rattus norvegicus [8]; 7.1 µg/kg in the data set filed under Rattus norvegicus [9]; 210 µg/kg in the data set listed under Rattus norvegicus [12]; 61 µg/kg with Rattus norvegicus [3]; 22.7 µg/kg in the data set listed under Rattus norvegicus [13]. Moreover, the NOL in the data set listed under Rattus norvegicus [10] turned out to be 10 mM; in the data set filed under Rattus norvegicus [11], 0.1 mg/kg. Further, the selectivity ratio in data set [4] is 1.2. In addition, the Ratio in data set [5] is 500.
Take `O.O=P(O)(O)C(O)(Cn1ccnc1)P(=O)(O)O` [ZOLEDRONIC ACID]: the IC50 in the data set filed under Mus musculus [2] came out at 0.002 µM; in the data set filed under Mus musculus [6] it was 30 µM. The same compound returned an ED100 in the data set filed under Rattus norvegicus [7] of 38000 µg/kg. Also, the ED50 in the data set filed under Rattus norvegicus [14] turned out to be 0.17 µg/kg; in the data set listed under Rattus norvegicus [17], 1.1 µg/kg; in the data set listed under Rattus norvegicus [18], 1.7 µg/kg; in the data set filed under Rattus norvegicus [19] it was 0.071 µg/kg. Further, the NOL was 10 mM in the data set listed under Rattus norvegicus [15] and more than 1000 µg/kg in the data set listed under Rattus norvegicus [16]. Moreover, the Ratio in [5] came to 15000.
